Here are results for 21 compounds from ChEMBL document CHEMBL3352278, “Design and discovery of 5-hydroxy-6-oxo-1,6-dihydropyrimidine-4-carboxamide inhibitors of HIV-1 integrase” (Bioorg Med Chem, 2014).

Data set [1] addresses T1, Human immunodeficiency virus type 1 integrase (Human immunodeficiency virus 1, UniProt Q7ZJM1). The experiment in a line: Inhibition of HIV1 recombinant wild type integrase strand transfer activity by gel-based assay.
A short description of data set [2]: Cytotoxicity against human MT4 cells assessed as cell viability by MTT assay. The format is cell-based. An outline of the steps: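 Uninfected MT-4 cells run in parallel with the antiviral assay, exposed to 5-fold serial dilutions of compound. Viability read by MTT; CC50 is the concentration reducing viability by 50%.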
(In general: Tetrazolium assays rely on reduction of a dye to a coloured formazan, in cell work by metabolically active cells.)

The subject of data set [3] is Human immunodeficiency virus 1. The experiment in a line: Antiviral activity against wild-type HIV1 3B infected in human MT4 cells assessed as inhibition of viral cytopathic effect by MTT assay. It is filed as functional, organism-based. Conditions: Human immunodeficiency virus 1, 3B. An outline of the steps: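 MT-4 cells infected with 100–300 CCID50 of titrated HIV-1 IIIB stock in the presence of 5-fold serial dilutions of compound (DMSO stocks, diluted in DMSO). Protection against virus-induced cytopathic effect read by MTT; EC50 taken as the concentration giving 50% protection.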

Data set [4] is described as follows: Retention time of the compound by HPLC. The format is physicochemical.
Data set [5] in a line: Therapeutic index, ratio of CC50 for human MT4 cells to EC50 for HIV1 3B infected in human MT4 cells. It is filed as cell-based. Conditions: HIV1 3B infected MT4 cells, read-out: Ratio CC50/EC50. An outline of the steps:
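Computed as CC50/EC50, both from parallel MTT assays in MT-4 cells, with and without infection by 100–300 CCID50 HIV-1 IIIB, using 5-fold serial compound dilutions.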

Data set [6] deals with T1, Human immunodeficiency virus type 1 integrase. As to the kind of experiment: Inhibition of HIV1 recombinant wild type integrase 3'-processing activity by gel-based assays.

T1 sequence (Q7ZJM1 whole entry): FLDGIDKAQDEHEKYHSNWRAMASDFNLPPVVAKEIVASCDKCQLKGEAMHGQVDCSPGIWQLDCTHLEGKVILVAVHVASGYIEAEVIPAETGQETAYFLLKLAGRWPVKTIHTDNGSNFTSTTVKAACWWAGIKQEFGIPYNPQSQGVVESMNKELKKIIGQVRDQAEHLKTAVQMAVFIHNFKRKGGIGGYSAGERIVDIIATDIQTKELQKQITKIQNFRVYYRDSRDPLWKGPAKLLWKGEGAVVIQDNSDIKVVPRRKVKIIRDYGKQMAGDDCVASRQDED

`O=C(NCc1ccc(F)cc1)c1nc(-c2ccc(F)cc2)[nH]c(=O)c1O`: the IC50 in data set [1] is 0.6 µM; in data set [6], 12 µM. In addition, in data set [2], the CC50 was found to be 44 µM. The EC50 in data set [3] is 1.72 µM. In addition, the Retention_time in data set [4] was determined as 4.075 min. Moreover, the selectivity ratio in data set [5] amounted to 26.
In the case of `O=C(NCc1ccc(Cl)cc1)c1nc(-c2ccc(F)cc2)[nH]c(=O)c1O`, the IC50 in data set [1] stood at 0.8 µM; in data set [6], 9 µM. In addition, the CC50 in data set [2] stood at 44 µM. In addition, in data set [3], the EC50 amounted to 8.1 µM. This compound also came in with a Retention_time in data set [4] of 5.03 min. Besides, the selectivity ratio in data set [5] came to 5.
As to `O=C(NCc1ccc(Br)cc1)c1nc(-c2ccc(F)cc2)[nH]c(=O)c1O`, the IC50 amounted to 0.5 µM in data set [1] and 11 µM in data set [6]. In data set [2], the CC50 came out at 47.5 µM. Also, the EC50 in data set [3] worked out at 11 µM. Moreover, the Retention_time in data set [4] is 5.373 min. Also, in data set [5], the selectivity ratio stood at 4.
As to `O=C(NCc1ccc(F)c(F)c1)c1nc(-c2ccc(F)cc2)[nH]c(=O)c1O`, the IC50 in data set [1] was 1 µM; in data set [6] it was 17 µM. For the same compound, the CC50 in data set [2] is 31 µM. Further, the EC50 in data set [3] was 5.17 µM. Further, in data set [4], the Retention_time is reported as 4.39 min. Further, the selectivity ratio in data set [5] turned out to be 6.
Regarding `Cc1ccc(CNC(=O)c2nc(-c3ccc(F)cc3)[nH]c(=O)c2O)cc1C`, the IC50 stood at 0.5 µM in data set [1] and 16 µM in data set [6]. Further, the CC50 in data set [2] amounted to 33.5 µM. Moreover, in data set [3], the EC50 stood at 2.7 µM. In data set [4], this compound displayed a Retention_time of 6.437 min. The selectivity ratio in data set [5] amounted to 12.
Regarding `COc1ccc(CNC(=O)c2nc(-c3ccc(F)cc3)[nH]c(=O)c2O)cc1`, the IC50 stood at 2 µM in data set [1] and 16 µM in data set [6]. In addition, the CC50 in data set [2] was found to be 44 µM. The EC50 in data set [3] came out at 7.61 µM. This compound registered a Retention_time in data set [4] of 4.134 min. Moreover, the selectivity ratio in data set [5] is 6.
Consider `O=C(NCCc1ccc(F)cc1)c1nc(-c2ccc(F)cc2)[nH]c(=O)c1O`, for which the IC50 is 4 µM in data set [1] and 17 µM in data set [6]. The CC50 in data set [2] turned out to be 30 µM. Moreover, the EC50 in data set [3] is more than 30 µM. In addition, in data set [4], the Retention_time is reported as 4.748 min.
Take `O=C(NCc1cccc(Cl)c1)c1nc(-c2ccc(F)cc2)[nH]c(=O)c1O`: the results for the IC50 in data set [1] and in data set [6] were 1.4 µM and 20 µM, respectively. For the same compound, the cytotoxic concentration (CC50) in data set [2] turned out to be 35 µM. The EC50 in data set [3] came to 1.91 µM. Also, in data set [4], the Retention_time was determined as 5.251 min. Moreover, the selectivity ratio in data set [5] came to 18.
Take `O=C(NCc1ccc(O)cc1)c1nc(-c2ccc(F)cc2)[nH]c(=O)c1O`: the IC50 in data set [1] is 6 µM; in data set [6], more than 20 µM. Further, the CC50 in data set [2] stood at 49 µM. Besides, in data set [3], the EC50 came out at 6.71 µM. In addition, in data set [4], the Retention_time is on record as 2.846 min. Further, the selectivity ratio in data set [5] turned out to be 7.
Consider `O=C(NCc1cccc(F)c1)c1nc(-c2ccc(F)cc2)[nH]c(=O)c1O`, for which the figures for the IC50 in data set [1] and in data set [6] were 3 µM and 20 µM, respectively. For the same compound, the CC50 in data set [2] amounted to 49.5 µM. The EC50 in data set [3] turned out to be 7.34 µM. Moreover, the Retention_time in data set [4] was 4.349 min. For the same compound, the selectivity ratio in data set [5] stood at 7.
As to `O=C(NCc1ccccc1F)c1nc(-c2ccc(F)cc2)[nH]c(=O)c1O`, the IC50 in data set [1] came to 7 µM; in data set [6], 20 µM. Further, the CC50 in data set [2] came out at 28.5 µM. Also, the EC50 in data set [3] turned out to be 7.81 µM. Moreover, the Retention_time in data set [4] was determined as 2.395 min. For the same compound, in data set [5], the selectivity ratio worked out at 4.
Take `O=C(NCc1cccc(Cl)c1F)c1nc(-c2ccc(F)cc2)[nH]c(=O)c1O`: the IC50 in data set [1] came to 1.4 µM; in data set [6], 13 µM. Moreover, in data set [2], the CC50 came to 48 µM. In addition, the EC50 in data set [3] worked out at 2.61 µM. The Retention_time in data set [4] is reported as 2.309 min. The selectivity ratio in data set [5] turned out to be 18.
On to `O=C(NCc1ccc(F)c(Cl)c1)c1nc(-c2ccc(F)cc2)[nH]c(=O)c1O`, for which the IC50 was determined as 4 µM in data set [1] and 6 µM in data set [6]. Also, in data set [2], the CC50 came out at 45.5 µM. Moreover, the EC50 in data set [3] amounted to 1.3 µM. Further, in data set [4], the Retention_time came to 3.56 min. For the same compound, the selectivity ratio in data set [5] worked out at 35.
On to `O=C(NCc1cc(F)c(F)c(F)c1)c1nc(-c2ccc(F)cc2)[nH]c(=O)c1O`, for which the IC50 in data set [1] was determined as 8 µM; in data set [6], 14 µM. Besides, the CC50 in data set [2] is 34.5 µM. Besides, the EC50 in data set [3] is 4.64 µM. The compound further gave a Retention_time in data set [4] of 3.549 min. Moreover, in data set [5], the selectivity ratio amounted to 7.
As for `O=C(NCc1ccc(F)cc1)c1nc(-c2ccccc2)[nH]c(=O)c1O`, the values for the IC50 in data set [1] and in data set [6] were 1 µM and 17 µM, respectively. The Retention_time in data set [4] was determined as 2.378 min.
For the compound `O=C(NCc1ccc(F)cc1)c1nc(Cc2ccc(F)cc2)[nH]c(=O)c1O`, the results for the IC50 in data set [1] and in data set [6] were 10 µM and more than 20 µM, respectively. Besides, the Retention_time in data set [4] is given as 2.989 min.
On the same counts, the results for `O=C(NCc1ccc(F)cc1)c1nc(-c2ccc(Cl)cc2)[nH]c(=O)c1O` are 2 µM, 5 µM and 2.306 min.
On to `O=C(NCc1ccc(F)cc1)c1nc(-c2ccccc2F)[nH]c(=O)c1O`, for which the IC50 in data set [1] came to 2 µM; in data set [6] it was 16 µM. The Retention_time in data set [4] was 2.949 min.
On the same counts, the results for `O=C(NCc1ccc(F)cc1)c1nc(-c2ccc(Br)cc2)[nH]c(=O)c1O` are 1 µM, 3 µM and 2.385 min.
`O=C(NCc1ccc(F)cc1)c1nc(-c2cccc(F)c2)[nH]c(=O)c1O`: the results for the IC50 in data set [1] and in data set [6] were 1 µM and 5 µM, respectively. This compound returned a Retention_time in data set [4] of 2.379 min.
As for `O=C(NCc1ccccc1)c1nc(-c2ccccc2)nc(O)c1O`, the IC50 in data set [1] was 8 µM; in data set [6], more than 20 µM. The CC50 in data set [2] was determined as 50.7 µM. In addition, the EC50 in data set [3] was 5.65 µM. For the same compound, the Retention_time in data set [4] is 2.288 min. Besides, in data set [5], the selectivity ratio worked out at 9.

One may read the IC50 as the concentration that gives 50% inhibition. One may read the CC50 as the concentration giving 50% cytotoxicity. Broadly, the EC50 is the midpoint of the concentration-response curve.
